# Compound activity from PubChem.
# A selection: hits, their analogues and other compounds. The true share with any hit is near 5.7%.
# Calb FLC: C. albicans growth modulation with fluconazole; C. albicans CaCi-2 (fluconazole-resistant clinical isolate) + fluconazole, Alamar Blue growth, 48 h; growth inhibition, % (no concentration beside the values); hit rate 0.57% among 300,000;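 active means growth inhibition above about 58% in most replicates, limit read from the data, passing the limit was not always enough; inconclusive means exactly half the replicates above a set limit; inactive means most replicates below a set limit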;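 further: all wells also contain fluconazole at 8 µg/ml as a sub-toxic cotreatment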
# Beta cell apopt: blocks beta cell apoptosis; INS-1E cytokine-induced death, ATP luminescence, 48 h; percent of positive-control rescue, neutral wells zero; protection from apoptosis, % (no concentration beside the values); hit rate 0.8% among 300,000; AID 435005;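 active means Every replicate reaches about 75%, or at least half do and their mean reaches it too, limit read from the data; inconclusive means At least half of replicates reach the limit but their mean does not; inactive means Under half of replicates reach the limit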;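 further: higher means more ATP so stronger rescue from cytokine killing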
# Mdm2-MdmX inh: human Mdm2/MdmX binding inhibition; O15151+Q00987; SaOS-2 split-luciferase Mdm2/MdmX complementation, luminescence; inhibition, % at 8 µM; hit rate 3% among 330,000; AID 485346;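 active means inhibition of at least 50% at 8 µM in the primary screen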
# Target sequence (O15151 whole entry, looked up): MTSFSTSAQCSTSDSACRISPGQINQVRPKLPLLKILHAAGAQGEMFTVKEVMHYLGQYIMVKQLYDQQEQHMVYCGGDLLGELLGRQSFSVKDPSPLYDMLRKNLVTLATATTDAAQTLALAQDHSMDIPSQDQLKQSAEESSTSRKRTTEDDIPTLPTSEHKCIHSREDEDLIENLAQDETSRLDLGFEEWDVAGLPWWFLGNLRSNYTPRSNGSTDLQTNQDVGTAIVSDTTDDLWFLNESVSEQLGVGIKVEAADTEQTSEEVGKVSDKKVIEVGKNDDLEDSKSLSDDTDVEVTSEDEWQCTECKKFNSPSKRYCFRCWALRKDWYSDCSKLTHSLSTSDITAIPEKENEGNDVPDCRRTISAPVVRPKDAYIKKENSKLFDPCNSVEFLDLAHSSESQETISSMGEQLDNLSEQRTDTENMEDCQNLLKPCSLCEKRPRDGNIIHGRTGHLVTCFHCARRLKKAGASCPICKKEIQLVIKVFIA
# Target sequence (Q00987 whole entry, looked up): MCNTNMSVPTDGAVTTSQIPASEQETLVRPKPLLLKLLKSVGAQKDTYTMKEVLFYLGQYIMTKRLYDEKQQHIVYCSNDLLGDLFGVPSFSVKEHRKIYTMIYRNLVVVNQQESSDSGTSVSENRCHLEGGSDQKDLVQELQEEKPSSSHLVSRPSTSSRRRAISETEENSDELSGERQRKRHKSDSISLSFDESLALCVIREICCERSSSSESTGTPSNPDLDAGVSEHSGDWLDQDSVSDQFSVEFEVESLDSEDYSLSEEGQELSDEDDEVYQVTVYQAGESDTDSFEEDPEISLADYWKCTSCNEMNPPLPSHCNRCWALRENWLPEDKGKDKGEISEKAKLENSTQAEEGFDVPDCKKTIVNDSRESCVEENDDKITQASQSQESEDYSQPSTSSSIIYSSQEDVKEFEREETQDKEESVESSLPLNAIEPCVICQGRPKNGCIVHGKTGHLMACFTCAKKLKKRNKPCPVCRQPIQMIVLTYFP
# CSC inhib: cancer stem cell inhibition; hit rate 1.1% among 300,000; cancer stem cell-like cells viability, luminescence; AID 2717; inhibition, % at 7.5 µM; in the data active means inhibition above about 75%; inconclusive means no clear call, values can overlap the other calls; tested in HMLE shEcad cells
# SKKanGAS inh: SKKanGAS growth inhibition; S. pyogenes SKKanGAS, kanamycin growth, BacTiter-Glo, 6 h; inhibition, % at 7.5 µM; hit rate 1.3% among 300,000; AID 1662;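 active means mean replicate score, as percent of positive control median, at least 50; inconclusive means mean below 50 but one replicate at or above 50; inactive means mean and every replicate below 50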;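 further: strain carries kanamycin resistance gene driven by streptokinase promoter and grows in 40 µg/ml kanamycin; loss of luminescence reflects streptokinase promoter inhibition or plain growth inhibition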
# T cruzi repl: blocks replication of Trypanosoma cruzi; T. cruzi beta-gal in NIH3T3, luminescence, 90 h; inhibition, % (concentration not given with the values); hit rate 1.4% among 300,000;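 active means mean inhibition across valid replicates above about 55%, limit read from the data; inconclusive means mean below that limit but half or more replicates reach it; inactive means mean below it, under half of replicates reach it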;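 further: signal also drops with host cell toxicity which is not excluded here; higher percent means less beta-gal luminescence so fewer parasites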
#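 Assay system: NIH/3T3 host cells with β-galactosidase reporter T. cruzi; input: 5,000 host fibroblasts per well; compound: single 50 nL compound addition per well in DMSO; timing: ≥90 h infection period, 3 h prior cell attachment; measured by: GalScreen β-gal luminescence, detergent lysis, 60 min; evaluation: percent inhibition of parasite-derived β-gal signal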
# Mdm2-MdmX conf: human Mdm2/MdmX binding inhibition, confirmed; shares compounds with Mdm2-MdmX inh; luminescent assay; hit rate 55% among 10,000; inhibition, % at 8 µM; AID 489028; in the data active means inhibition above about 40%
# Full FLuc ctr: full-length luciferase inhibition in Mdm2/MdmX counter-screen | hit rate 77% among 6,200 | shares compounds with Mdm2-MdmX inh | inhibition, % at 8 µM | SaOS-2 full-length luciferase counterscreen, luminescence;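 active means mean inhibition at 8 µM reaching about 37%, which flags the compound as non-specific, limit read from the data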;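 further: p53-null SaOS-2 cells with luciferase driven by a doxycycline-inducible promoter; compound on cells about two nights before reading with doxycycline added after day one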
# Hits are given with their value; n = inactive; u = inconclusive; x = no result given.
SMILES,Calb FLC,Beta cell apopt,Mdm2-MdmX inh,CSC inhib,SKKanGAS inh,T cruzi repl,Mdm2-MdmX conf,Full FLuc ctr
O=C(c1ccccc1F)N1CCN(c2ccc([N+](=O)[O-])c3cccnc23)CC1,n,n,n,n,n,n,x,x
Cc1ccc(C2=NN(C(=O)CCl)C(c3ccco3)C2)o1 (stereo not given),n,x,100,x,n,n,99,58
CCOC(=O)c1c(CN2CCN(C)CC2)n(-c2ccccc2)c2cc(Br)c(O)cc12,n,n,60.8,n,n,n,45.6,39.3
c1ccc(-n2nnnc2Sc2ncnc3sc4c(c23)CCCC4)cc1,n,n,98,n,n,n,75,48
CNC(=O)C(C#N)(Cc1cc(C(C)=O)ccc1OC)Cc1cc(C(C)=O)ccc1OC,n,n,n,n,n,n,x,x
O=C1CC(c2ccc3c(c2)OCO3)Sc2nc3ccccc3n21 (stereo not given),n,n,54,n,n,n,67,169
O=C(N[C@@H]1C/C=C\C[C@@H](CC(=O)N(CCO)Cc2ccccc2)C(=O)NCCOC1=O)OCC1c2ccccc2-c2ccccc21,x,n,n,x,x,x,x,x
CCN(CC)CCCCN1c2ccccc2Sc2ccccc21,n,n,59.3,n,n,n,n,x
Cc1ccc([N+](=O)[O-])cc1NC(=O)Nc1cccc(F)c1,n,x,59,x,n,n,n,x
Cc1ccc(C)c(SCC(=O)NC2CCS(=O)(=O)C2)c1 (stereo not given),x,x,n,x,x,x,x,x
CN(C)CCCNC(=O)C[C@H]1C[C@H](C(=O)N2CCCCC2)[C@@]2(CCc3ccccc3)c3[nH]c4cc(-c5ccco5)ccc4c3CCN2C1=O,x,x,59,x,x,x,53,45
CCC(=N\NC(=O)COc1ccccc1OC)/C(CC)=N/NC(=O)COc1ccccc1OC,x,n,n,n,x,x,x,x
O=C(c1cc2ccccc2o1)N1CCN(c2cccc(Cl)c2)CC1,n,n,n,n,n,n,x,x
Cc1ccc(Sc2ccc(NC(=O)CCl)cc2)c(C)c1,n,n,66,n,n,n,n,x
CCN(C(=O)c1cc2c(s1)-c1ccccc1S(=O)(=O)C2)c1cc(OC)ccc1OC,n,n,n,n,n,n,x,x
CCOc1ccc(C(=O)/C=C/Nc2ccc(S(=O)(=O)N=C(N)N)cc2)cc1,n,n,73.6,n,n,n,n,x
Cc1cc(Nc2ccccc2)nc(NCc2ccccc2)n1,97,101,53,n,n,n,n,59
C/C(=N\NC(=O)c1ccc([N+](=O)[O-])cc1)c1c(O)cc(C)oc1=O,n,n,n,n,n,n,x,x
CCOC(=O)N1CCN(Cc2cc(Cl)c3cccnc3c2O)CC1,116,103,64,n,66,n,51,38
Cc1cccc(Nc2nc(N)nc(CN3CCC(C(N)=O)CC3)n2)c1C,x,n,n,n,n,n,x,x
N/C(Cc1ccc([N+](=O)[O-])cc1)=N\OC(=O)c1ccc([N+](=O)[O-])cc1,n,n,n,n,n,n,x,x
CCN[C@H]1CN(CCCOC)S(=O)(=O)c2sc(S(N)(=O)=O)cc21,x,n,n,n,x,x,x,x
COc1ccc(CN2C(=O)c3ccccc3C(/C=N/OCc3ccc(Cl)cc3)C2=O)cc1 (stereo not given),n,n,67,x,97,n,n,x
CCCCN(Cc1ccco1)S(=O)(=O)c1csc(C(N)=O)c1,n,n,n,n,n,n,x,x
COc1ccc(-c2sc3ccc(N4CCOCC4)cc3c2C#Cc2ccsc2)cc1,x,n,n,n,x,x,x,x
SMILES,Calb FLC,Beta cell apopt,Mdm2-MdmX inh,CSC inhib,SKKanGAS inh,T cruzi repl,Mdm2-MdmX conf,Full FLuc ctr
Nc1nc(N)c2c(ccc3nccc32)[nH]1,n,n,50.5,n,n,n,n,x
CCOc1ccc(S(=O)(=O)N2CCCCC2)cc1NC(=O)Cc1cccc(C(F)(F)F)c1,x,n,n,x,x,x,x,x
O=C(Cn1c(COc2ccccc2)nc2ccccc21)Nc1cc(Cl)ccc1Cl,n,n,89.2,n,n,n,71.0,104.1
O=C(CSc1ccc2nnc(-c3ccc(Cl)cc3)n2n1)N1CCCc2ccccc21,n,n,84,n,n,n,n,90
COc1ccc2sc(-c3ccc(N(C)C)cc3)c(C#CC(C)(C)O)c2c1,x,n,n,n,x,x,x,x
COc1ccccc1NC(=O)CCCN1C(=O)C2CC=CCC2C1=O (stereo not given),n,n,n,n,n,n,x,x
COc1ccc(CCNc2cc(C)nc3c(-c4ccccc4)cnn23)cc1OC,n,x,68,x,n,n,n,x
COc1cc2ncc(C(=O)c3ccccc3)c(N3CCN(Cc4ccccc4)CC3)c2cc1OC,n,n,n,n,n,n,x,x
O=C(NCCC1=CCCCC1)c1cc(S(=O)(=O)N2CCOCC2)ccc1F,x,n,n,n,n,n,x,x
CC[C@]1(C(=O)OC)[C@H]2C(=O)N(Cc3ccccc3)C(=O)[C@H]2[C@H]2CN=C(SCc3ccc(C)cc3)N21,x,x,92.7,x,x,x,87.7,48.7
COc1cccc(-c2ccc(C#N)c(SCC(=O)NCCc3cccc(Cl)c3)n2)c1,n,n,55,n,n,n,n,x
CSc1nc(C)cc(-c2cc(C(=O)Nc3ccccc3)on2)n1,n,n,n,n,n,n,x,x
OC(CNCCNc1ncccc1C(F)(F)F)Cn1ccc2ccccc21 (stereo not given),n,n,n,n,n,n,x,x
COc1cc(C2NCC(c3ccc(Cl)cc3Cl)c3c2[nH]c2ccccc32)cc(OC)c1OC (stereo not given),n,n,61.1,80.6,n,n,n,x
Cc1ccc(C(=O)NCc2ccccn2)cc1S(=O)(=O)N1CCOCC1,x,n,n,x,x,x,x,x
COc1ccc(C(=O)O/N=C(\N)Cc2ccc(Cl)cc2)cc1OC,n,n,100,n,n,u,93,42
CN(Cc1ccccc1)S(=O)(=O)c1ccc(NC(=S)NC(=O)C2CCCC2)cc1,u,n,55.7,n,n,n,58.3,61.3
O=C(Nc1cccc(C(F)(F)F)c1)N(Cc1ccc(Cl)cc1)CC(O)C(F)(F)F (stereo not given),n,n,67,n,n,n,n,x
N=c1c(-c2nc3ccccc3[nH]2)cc(C(=O)c2cccs2)nn1-c1ccccc1,n,n,56,n,51,72,n,59
Cc1cccc(Nc2nc(N)nc(CCl)n2)c1,n,n,68.1,n,n,68.2,63.9,61.0
COc1ccc(Nc2nc(-c3ccccc3)c(C(=O)Nc3cccnc3)s2)cc1,n,n,n,n,n,n,x,x
COC(=O)c1cccc(C23CC4(C2)[C@H](CN(Cc2ccc(C(F)(F)F)cc2)[C@@H]4c2ccccc2)C3c2ccc(C(F)(F)F)cc2)c1 (stereo not given in full),n,n,73,n,n,n,59,n
CCN(CC)S(=O)(=O)c1cc(NC(=O)C2CCN(c3ncnc4sc(C)c(C)c34)CC2)ccc1Cl,n,n,90,n,n,n,60,49
Cc1ccc(/C=C2/SC(=S)N(CCC(=O)N3CCN(C)CC3)C2=O)cc1,n,n,n,n,n,n,x,x
Cc1cc(NC(=O)/C=C/c2ccc(F)cc2)n(-c2nc3ccccc3[nH]2)n1,u,n,n,n,n,n,x,x
